In ChEMBL document CHEMBL1777805, “2-Arylmethylaminomethyl-5,6-dihydroxychromone derivatives with selective anti-HCV activity” (Bioorg Med Chem Lett, 2011):

Experiments:
Hepatitis C virus = assay: Antiviral activity against HCV in human HuH7 cells assessed as inhibition of RNA replication after 4 days by FRET-based assay; type: functional, organism-based, Hepacivirus hominis; conditions: Huh-7, 96 h
Method in brief: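 Huh-7 cells carrying an HCV replicon were seeded at 5 × 10³/well in complete DMEM with 500 µg/mL G418 and held 24 h at 37 °C, 5% CO₂. The medium was then refreshed and compounds were added at 0.1–100 µM (seven levels) from DMSO stock. After 4 days at 37 °C, cells were lysed. NS3 protease FRET signal was read at 340 ex/490 em. IFN-α2b (10000 units/well) served as positive control.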

[1] = Cytotoxicity against human HuH7 cells assessed as reduction in cell proliferation; type: cell-based, Huh-7

Row | EC50 (Hepatitis C virus) [µM] | SMILES | CC50 [1] [µM]
1 | 2 | Cc1cccc(CNCc2cc(=O)c3c(O)c(O)ccc3o2)c1 | > 100
2 | 4.1 | O=c1cc(CNCc2ccc(I)cc2)oc2ccc(O)c(O)c12 | 41.7
3 | 14 | O=c1cc(CNCc2cccc(Cl)c2)oc2ccc(O)c(O)c12 | > 100
4 | > 100 | O=c1cc(CNCc2cccc([N+](=O)[O-])c2)oc2ccc(O)c(O)c12 | > 100
5 | 6.3 | O=c1cc(CNCc2ccccc2I)oc2ccc(O)c(O)c12 | 87.3
6 | > 100 | O=c1cc(CNCc2cccc(O)c2)oc2ccc(O)c(O)c12 | > 100
7 | > 100 | O=c1cc(CNCc2cccc(F)c2)oc2ccc(O)c(O)c12 | > 100
8 | > 100 | O=c1cc(CNCc2ccccc2)oc2ccc(O)c(O)c12 | > 100
9 | 7.3 | O=c1cc(CNCc2cccc(I)c2)oc2ccc(O)c(O)c12 | > 100
10 | 3.6 | O=c1cc(CNCc2cccc(Br)c2)oc2ccc(O)c(O)c12 | > 100
11 | > 100 | O=c1cc(CNCc2ccc(Br)cc2)oc2ccc(O)c(O)c12 | > 100

More lines, now with the values behind:

Row | SMILES | EC50 (Hepatitis C virus) [µM] | CC50 [1] [µM]
12 | O=c1cc(CNCc2ccc(Cl)cc2)oc2ccc(O)c(O)c12 | > 100 | > 100
13 | Cc1ccccc1CNCc1cc(=O)c2c(O)c(O)ccc2o1 | 1.2 | 52.2
14 | O=c1cc(CNCc2ccc(O)cc2)oc2ccc(O)c(O)c12 | > 100 | 62.7
15 | O=c1cc(CNCc2ccccc2Cl)oc2ccc(O)c(O)c12 | > 100 | > 100
16 | O=c1cc(CNCc2ccc([N+](=O)[O-])cc2)oc2ccc(O)c(O)c12 | > 100 | 73.3
17 | O=c1cc(CNCc2ccc(F)cc2)oc2ccc(O)c(O)c12 | > 100 | > 100
18 | O=c1cc(CNCc2ccccc2O)oc2ccc(O)c(O)c12 | > 100 | > 100
19 | O=c1cc(CNCc2ccccc2Br)oc2ccc(O)c(O)c12 | > 100 | > 100
20 | O=c1cc(CNCc2ccccc2[N+](=O)[O-])oc2ccc(O)c(O)c12 | > 100 | 41.3
21 | Cc1ccc(CNCc2cc(=O)c3c(O)c(O)ccc3o2)cc1 | 5.7 | > 100
